In publication PMC6609548 (British Journal of Pharmacology, 2019):

Tests used:
α1/β2/γ2 GABAA receptors = α1/β2/γ2 GABAA receptors (Homo sapiens, UniProt P14867+P18507+P47870); assay: Whole-cell patch-clamp on CHO cells expressing heteromeric GABAA receptors; type: cell-based; conditions: for decrease of currents induced by GABA (ramp protocol): 50 μM Azo-NZ1, 5 μM GABA, n = 5; for decrease of currents induced by GABA (ramp protocol) / decrease of amplitude of GABA-induced currents: visible light; for decrease of amplitude of GABA-induced currents: 70 μM Azo-NZ1, 5 μM GABA
Sequence of α1/β2/γ2 GABAA receptors (P14867 28-456): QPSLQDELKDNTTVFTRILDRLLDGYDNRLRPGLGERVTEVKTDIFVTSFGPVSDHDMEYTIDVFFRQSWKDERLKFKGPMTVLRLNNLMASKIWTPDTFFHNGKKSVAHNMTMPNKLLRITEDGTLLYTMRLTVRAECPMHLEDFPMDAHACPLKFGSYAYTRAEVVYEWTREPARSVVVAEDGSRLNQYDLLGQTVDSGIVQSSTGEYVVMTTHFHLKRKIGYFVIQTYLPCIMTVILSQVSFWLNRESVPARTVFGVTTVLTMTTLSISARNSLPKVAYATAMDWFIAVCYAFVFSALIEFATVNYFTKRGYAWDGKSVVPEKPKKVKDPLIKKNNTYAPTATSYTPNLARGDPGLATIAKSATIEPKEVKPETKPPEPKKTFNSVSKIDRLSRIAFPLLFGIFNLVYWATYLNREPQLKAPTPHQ
Sequence of α1/β2/γ2 GABAA receptors (P47870 25-512 limits assumed): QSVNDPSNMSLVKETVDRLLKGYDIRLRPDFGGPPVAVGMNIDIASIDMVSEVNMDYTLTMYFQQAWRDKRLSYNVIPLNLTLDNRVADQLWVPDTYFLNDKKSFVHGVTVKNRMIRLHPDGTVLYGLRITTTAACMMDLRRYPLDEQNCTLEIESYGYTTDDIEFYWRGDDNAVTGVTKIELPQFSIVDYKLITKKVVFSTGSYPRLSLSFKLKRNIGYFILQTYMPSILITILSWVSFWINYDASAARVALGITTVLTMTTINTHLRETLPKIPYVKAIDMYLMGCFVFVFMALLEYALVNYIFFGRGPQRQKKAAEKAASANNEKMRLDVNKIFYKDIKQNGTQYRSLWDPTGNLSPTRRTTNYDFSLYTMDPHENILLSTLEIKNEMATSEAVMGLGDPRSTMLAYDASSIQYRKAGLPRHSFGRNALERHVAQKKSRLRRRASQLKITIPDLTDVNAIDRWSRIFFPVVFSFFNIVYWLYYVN
Sequence of α1/β2/γ2 GABAA receptors (P18507 40-467 isoform P18507-1 limits assumed): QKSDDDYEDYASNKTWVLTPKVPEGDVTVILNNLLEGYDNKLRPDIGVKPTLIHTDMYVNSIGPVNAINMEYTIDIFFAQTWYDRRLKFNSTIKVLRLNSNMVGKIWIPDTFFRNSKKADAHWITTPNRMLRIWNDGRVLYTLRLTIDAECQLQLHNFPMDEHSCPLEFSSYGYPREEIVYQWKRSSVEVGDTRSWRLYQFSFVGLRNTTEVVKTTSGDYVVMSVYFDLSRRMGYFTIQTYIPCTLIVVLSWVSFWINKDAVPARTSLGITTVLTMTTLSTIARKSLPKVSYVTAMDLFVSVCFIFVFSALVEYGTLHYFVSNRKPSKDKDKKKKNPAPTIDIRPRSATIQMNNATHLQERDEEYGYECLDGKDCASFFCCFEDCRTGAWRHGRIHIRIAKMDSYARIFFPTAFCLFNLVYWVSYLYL

ρ1 GABAC receptors = ρ1 GABAC receptors (Homo sapiens, UniProt P24046); assay: Whole-cell patch-clamp on CHO cells expressing homomeric ρ1 GABAC receptors; type: cell-based; conditions: visible and UV light
Sequence of ρ1 GABAC receptors (P24046 22-479): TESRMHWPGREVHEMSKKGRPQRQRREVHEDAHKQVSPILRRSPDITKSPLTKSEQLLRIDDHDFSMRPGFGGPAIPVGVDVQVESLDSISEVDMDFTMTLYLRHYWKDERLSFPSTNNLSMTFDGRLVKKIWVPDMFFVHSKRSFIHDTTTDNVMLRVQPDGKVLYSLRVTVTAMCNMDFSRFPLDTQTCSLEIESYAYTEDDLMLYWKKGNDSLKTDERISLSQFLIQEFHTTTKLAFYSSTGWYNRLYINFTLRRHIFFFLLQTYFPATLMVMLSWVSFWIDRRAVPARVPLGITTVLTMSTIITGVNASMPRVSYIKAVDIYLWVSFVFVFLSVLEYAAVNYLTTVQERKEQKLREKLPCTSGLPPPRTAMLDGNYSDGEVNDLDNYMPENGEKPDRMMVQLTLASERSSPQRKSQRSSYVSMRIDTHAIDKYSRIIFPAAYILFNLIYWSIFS

ρ2 GABAC receptors = ρ2 GABAC receptors (Homo sapiens, UniProt P28476); assay: Whole-cell patch-clamp on CHO cells expressing homomeric ρ2 GABAC receptors; type: cell-based
Sequence of ρ2 GABAC receptors (P28476 21-465): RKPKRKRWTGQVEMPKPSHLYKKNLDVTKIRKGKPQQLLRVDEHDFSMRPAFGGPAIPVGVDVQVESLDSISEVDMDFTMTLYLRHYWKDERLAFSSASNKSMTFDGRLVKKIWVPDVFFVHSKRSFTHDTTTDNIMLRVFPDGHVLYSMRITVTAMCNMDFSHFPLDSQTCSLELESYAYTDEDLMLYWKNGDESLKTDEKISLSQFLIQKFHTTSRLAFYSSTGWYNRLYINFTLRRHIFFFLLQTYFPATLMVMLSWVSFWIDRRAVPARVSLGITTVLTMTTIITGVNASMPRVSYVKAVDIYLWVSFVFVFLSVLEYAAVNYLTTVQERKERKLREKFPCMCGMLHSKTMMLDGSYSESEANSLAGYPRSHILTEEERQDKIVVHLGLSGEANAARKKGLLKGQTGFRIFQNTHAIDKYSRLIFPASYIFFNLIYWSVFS
In short: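 ρ2 receptors were expressed in CHO-K1 cells by cDNA transfection with GFP; whole-cell recordings were made 24–72 hr later at 20–25°C using fast solution exchange. […] Test compound inhibition of GABA-evoked currents was measured at Vh −30 and +30 mV and normalised to the current just before compound application; mean ± SEM.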

GABA ρ1 P2′S receptors = GABA ρ1 P2′S receptors (Homo sapiens, UniProt P24046, P315S); assay: Whole-cell patch-clamp on CHO cells expressing mutant ρ1 P2′S receptors; type: cell-based; conditions: 100 μM Azo-NZ1, 10 μM GABA, visible light
Sequence of GABA ρ1 P2′S receptors (P24046 22-479 P315S): as the sequence (P24046 22-479) above, with P294S counted along it

ρ2 mutant S2′G receptors = ρ2 mutant S2′G receptors (Homo sapiens, UniProt P28476, S295G); assay: Whole-cell patch-clamp on CHO cells expressing mutant ρ2 S2′G receptors; type: cell-based
Sequence of ρ2 mutant S2′G receptors (P28476 21-465 S295G): as the sequence (P28476 21-465) above, with S275G counted along it
In short: (§1)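 CHO-K1 cells were transfected (Lipofectamine) with receptor subunit cDNA plus GFP; fluorescent cells were recorded whole-cell 24–72 hr later at 20–25°C. External HEPES-buffered saline at pH 7.4; KCl-based pipette solution at pH 7.3. Agonist and test compound were co-applied by a fast three-tube system at Vh −30/+30 mV or on a −60 to +60 mV ramp. UV came from a 365 nm LED (0.6 mW·mm−2). Cells with input resistance <150 MOhm or >30% run-down were excluded.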

α1 glycine receptors = biological target: T1, α1 glycine receptors (Homo sapiens, UniProt P23415); assay: Whole-cell patch-clamp on CHO cells expressing α1 glycine receptors; type: cell-based; conditions: 50 μM, glycine 30 μM, Vh −30 mV
T1 sequence (P23415 29-457): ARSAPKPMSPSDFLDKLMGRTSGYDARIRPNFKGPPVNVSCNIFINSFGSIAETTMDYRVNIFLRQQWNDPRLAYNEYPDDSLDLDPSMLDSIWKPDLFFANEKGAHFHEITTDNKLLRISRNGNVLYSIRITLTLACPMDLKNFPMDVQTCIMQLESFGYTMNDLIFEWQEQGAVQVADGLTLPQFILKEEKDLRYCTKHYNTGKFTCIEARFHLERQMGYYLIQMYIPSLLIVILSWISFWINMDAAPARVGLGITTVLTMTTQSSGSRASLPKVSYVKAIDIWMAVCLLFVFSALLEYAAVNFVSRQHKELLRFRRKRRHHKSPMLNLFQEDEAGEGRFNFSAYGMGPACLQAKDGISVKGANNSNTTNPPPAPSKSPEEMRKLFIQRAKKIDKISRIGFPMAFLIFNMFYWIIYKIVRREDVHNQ
In short: as §1

α2 glycine receptors = biological target: T2, α2 glycine receptors (Homo sapiens, UniProt P23416); assay: Whole-cell patch-clamp on CHO cells expressing α2 glycine receptors; type: cell-based; conditions: 50 μM, glycine 30 μM, Vh −30 mV, n = 10
T2 sequence (P23416 28-452): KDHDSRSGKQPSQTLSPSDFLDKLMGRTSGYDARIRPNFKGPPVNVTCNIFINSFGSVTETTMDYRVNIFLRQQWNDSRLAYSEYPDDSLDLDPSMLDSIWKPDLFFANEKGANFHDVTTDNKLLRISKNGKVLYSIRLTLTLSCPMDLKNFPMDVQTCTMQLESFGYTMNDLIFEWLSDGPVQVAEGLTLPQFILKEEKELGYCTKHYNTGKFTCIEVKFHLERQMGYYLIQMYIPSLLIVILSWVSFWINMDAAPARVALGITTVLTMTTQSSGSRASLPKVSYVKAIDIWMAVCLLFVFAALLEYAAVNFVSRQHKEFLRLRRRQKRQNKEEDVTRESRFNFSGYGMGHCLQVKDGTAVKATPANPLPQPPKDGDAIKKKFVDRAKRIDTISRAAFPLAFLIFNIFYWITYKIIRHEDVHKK
In short: as §1

5‐HT3A receptors = biological target: T3, 5‐HT3A receptors (Homo sapiens, UniProt P46098); assay: Whole-cell patch-clamp on CHO cells expressing homomeric 5HT3A receptors; type: cell-based; conditions: trans or cis‐configuration
T3 sequence (P46098 24-478): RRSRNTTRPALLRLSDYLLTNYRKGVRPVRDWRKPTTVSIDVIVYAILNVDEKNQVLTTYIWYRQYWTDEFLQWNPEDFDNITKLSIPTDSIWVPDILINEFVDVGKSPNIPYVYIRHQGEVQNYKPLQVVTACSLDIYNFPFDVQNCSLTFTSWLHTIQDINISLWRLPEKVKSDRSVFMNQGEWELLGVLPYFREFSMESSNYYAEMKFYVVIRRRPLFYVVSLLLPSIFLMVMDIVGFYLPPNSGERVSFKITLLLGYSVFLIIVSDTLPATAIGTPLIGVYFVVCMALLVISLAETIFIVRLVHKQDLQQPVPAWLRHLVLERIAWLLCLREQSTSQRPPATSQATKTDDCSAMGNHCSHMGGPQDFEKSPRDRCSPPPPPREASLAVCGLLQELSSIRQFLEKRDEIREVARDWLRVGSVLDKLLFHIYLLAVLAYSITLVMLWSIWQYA
In short: as §1

[1] = system: GABAergic eIPSCs in dentate gyrus granule cells; assay: Evoked GABAergic postsynaptic currents; type: cell-based, mice; conditions: for suppression of eIPSCs amplitude to: n = 5
In short: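 Hippocampal slices (coronal) from 3–4-week-old ICR outbred mice of both sexes, recovered ≥1 hr at room temperature and superfused with oxygenated aCSF at 32–34°C. Whole-cell recordings from dentate granule cells at Vh 0 mV. eIPSCs were evoked every 10 s from a theta-glass electrode placed 100–200 μm away. Protocol: 20–30 control events, then test compound in aCSF for 5–10 min, perfusate illuminated at 365 nm then 455 nm for 3–5 min each.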

## O=C1CN=C(c2ccccc2)c2cc(/N=N/c3ccc(S(=O)(=O)O)cc3)ccc2N1 [Azo‐NZ1, (E)‐4‐((2‐oxo‐5‐phenyl‐2,3‐dihydro‐1H‐benzo[e][1,4]diazepin‐7‐yl)diazenyl)benzenesulfonic acid]
α1/β2/γ2 GABAA receptors
  IC50: 67 ± 5 µM
α1/β2/γ2 GABAA receptors; +60 mV
  decrease of currents induced by GABA (ramp protocol): 76 ± 5%
α1/β2/γ2 GABAA receptors; −60 mV
  decrease of currents induced by GABA (ramp protocol): 40 ± 4%
α1/β2/γ2 GABAA receptors; 50 μM Azo-NZ1 co-applied with 300 μM GABA, Vhold −30 mV
  effect at saturating GABA compared with 5 μM GABA: even stronger inhibitory effect
α1/β2/γ2 GABAA receptors; +30 mV
  decrease of amplitude of GABA-induced currents: 78%
α1/β2/γ2 GABAA receptors; −30 mV
  decrease of amplitude of GABA-induced currents: 51%
α1/β2/γ2 GABAA receptors; Azo-NZ1 0.5–1 μM, 5 μM GABA
  effect on GABA-induced currents: did not produce effect
ρ1 GABAC receptors
  effect on receptor activity: did not alter the activity
ρ2 GABAC receptors
  IC50: 128 ± 25 µM
GABA ρ1 P2′S receptors
  effect on GABA-induced currents: inhibited currents
ρ2 mutant S2′G receptors; UV illumination in presence of Azo-NZ1
  UV effect: virtually absent
ρ2 mutant S2′G receptors; upon application of Azo-NZ1, n = 5
  decrease of current amplitude: 14 ± 2%
α1 glycine receptors; UV illumination
  current amplitude reduced to: 73 ± 2%
α1 glycine receptors; visible light (trans), n = 4
  current amplitude reduced to: 86 ± 3%
α2 glycine receptors; UV illumination
  current amplitude under UV illumination: 95 ± 7%
α2 glycine receptors; visible light
  current amplitude decreased to: 23 ± 3%
5‐HT3A receptors
  interaction with 5‐HT3A receptors: did not interact in a specific manner
[1]; 100 μM Azo-NZ1, blue light, Vh 0 mV
  suppression of eIPSCs amplitude to: 58.6 ± 3.3%
[1]; 200 μM Azo-NZ1, blue light, Vh 0 mV
  suppression of eIPSCs amplitude to: 25.2 ± 6.0%
[1]; single neuron, 100 μM Azo-NZ1, Vh 0 mV, control aCSF 156.9 ± 4.5 pA
  amplitude of eIPSCs: 100.6 ± 3.2 pA

## CN1CCc2cc3c(cc2[C@H]1[C@@H]1OC(=O)c2c1ccc1c2OCO1)OCO3 [Bicuculline, bicuculline, reference compound]
[1]; bicuculline 10 μM, Vh 0 mV
  effect on eIPSCs: complete inhibition

## CN1C(=O)CN=C(c2ccccc2)c2cc(Cl)ccc21 [Diazepam, diazepam, reference compound]
α1/β2/γ2 GABAA receptors; diazepam 10 μM co-applied with non-saturating GABA (5 μM), Vh −30 mV
  effect on GABA-induced current amplitude: increase in the current amplitude
